Laboratory results: ChEMBL document CHEMBL1139138, “Pyrrolidine-constrained phenethylamines: The design of potent, selective, and pharmacologically efficacious dipeptidyl peptidase IV (DPP4) inhibitors from a lead-like screening hit” (Bioorg Med Chem Lett, 2007)

Assays:
[1] = Half life in rat liver microsome; assay type: ADME; details: liver microsomes
Procedure, shortened: (§1)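 Stability on incubation with rat or human liver microsomes, expressed as half-life.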

[2] = Half life in human liver microsome; assay type: ADME; details: liver microsomes; procedure, shortened: as §1
Cytochrome P450 2D6 = Cytochrome P450 2D6 (Homo sapiens, UniProt P10635); experiment: Inhibition of CYP2D6; assay type: ADME
Cytochrome P450 2C9 = Cytochrome P450 2C9 (Homo sapiens, UniProt P11712); experiment: Inhibition of CYP2C9; assay type: ADME
Cytochrome P450 3A4 = Cytochrome P450 3A4 (Homo sapiens, UniProt P08684); experiment: Inhibition of CYP3A4; assay type: ADME
Dipeptidyl peptidase 4 [3] = target: T1, Dipeptidyl peptidase 4 (Homo sapiens, UniProt P27487); experiment: Inhibition of human DPP4 by tight binding assay
Dipeptidyl peptidase 4 [4] = target: T1, Dipeptidyl peptidase 4; experiment: Inhibition of human DPP4 in presence of rat plasma protein; assay type: cell-free
Prolyl endopeptidase FAP = target: T2, Prolyl endopeptidase FAP (Homo sapiens, UniProt Q12884); experiment: Inhibition of human FAPalpha
T2 sequence (Q12884 whole entry): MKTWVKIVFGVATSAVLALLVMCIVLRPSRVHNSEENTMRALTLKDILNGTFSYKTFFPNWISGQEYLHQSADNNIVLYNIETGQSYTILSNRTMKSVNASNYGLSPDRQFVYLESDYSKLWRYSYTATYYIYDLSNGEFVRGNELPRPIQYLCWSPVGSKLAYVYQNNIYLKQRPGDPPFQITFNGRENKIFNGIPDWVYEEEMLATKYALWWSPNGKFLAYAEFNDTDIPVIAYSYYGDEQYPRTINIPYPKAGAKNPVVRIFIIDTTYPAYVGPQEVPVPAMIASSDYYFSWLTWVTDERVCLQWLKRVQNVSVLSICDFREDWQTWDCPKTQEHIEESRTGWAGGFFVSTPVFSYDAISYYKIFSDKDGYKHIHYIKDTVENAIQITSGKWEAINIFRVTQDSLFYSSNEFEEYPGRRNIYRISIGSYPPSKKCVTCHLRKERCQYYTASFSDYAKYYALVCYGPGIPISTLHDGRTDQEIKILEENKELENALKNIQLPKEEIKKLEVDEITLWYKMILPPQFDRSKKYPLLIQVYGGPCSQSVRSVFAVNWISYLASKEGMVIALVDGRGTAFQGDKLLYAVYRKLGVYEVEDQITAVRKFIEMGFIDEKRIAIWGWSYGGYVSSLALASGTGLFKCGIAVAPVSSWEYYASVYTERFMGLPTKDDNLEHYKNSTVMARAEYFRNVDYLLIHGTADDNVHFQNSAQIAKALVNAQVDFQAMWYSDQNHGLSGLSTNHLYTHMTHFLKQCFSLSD

Prolyl endopeptidase = target: T3, Prolyl endopeptidase (Homo sapiens, UniProt P48147); experiment: Inhibition of human POP
T3 sequence (P48147 whole entry): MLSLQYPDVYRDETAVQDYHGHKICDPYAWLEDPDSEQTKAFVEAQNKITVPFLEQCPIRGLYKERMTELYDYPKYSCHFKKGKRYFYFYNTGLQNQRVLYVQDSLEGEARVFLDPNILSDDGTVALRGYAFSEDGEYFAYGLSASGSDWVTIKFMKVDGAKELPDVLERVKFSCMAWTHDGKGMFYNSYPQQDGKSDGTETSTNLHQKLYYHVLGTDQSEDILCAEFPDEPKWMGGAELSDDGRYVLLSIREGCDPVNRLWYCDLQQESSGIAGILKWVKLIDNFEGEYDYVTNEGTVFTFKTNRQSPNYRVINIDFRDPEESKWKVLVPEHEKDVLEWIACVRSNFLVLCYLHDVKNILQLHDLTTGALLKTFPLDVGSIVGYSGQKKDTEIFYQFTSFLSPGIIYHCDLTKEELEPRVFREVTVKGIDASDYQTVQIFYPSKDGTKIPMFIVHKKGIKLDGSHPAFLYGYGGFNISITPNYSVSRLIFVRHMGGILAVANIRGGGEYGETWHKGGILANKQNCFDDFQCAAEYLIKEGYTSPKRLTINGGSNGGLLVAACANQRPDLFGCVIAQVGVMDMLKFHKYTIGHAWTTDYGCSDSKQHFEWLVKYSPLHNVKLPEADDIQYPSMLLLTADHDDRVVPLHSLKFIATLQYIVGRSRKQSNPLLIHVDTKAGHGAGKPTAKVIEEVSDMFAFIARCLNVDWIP

[5] = Plasma clearance in Sprague-Dawley rat at 5 mg/kg, po; assay type: ADME, organism-based; design: dose 5 mg/kg, route oral
Procedure, shortened: (§2)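 Pharmacokinetics in rat dosed at 5 mg/kg and in dog and monkey dosed at 2.5 mg/kg. Cmax, t1/2 (terminal) and AUC were taken from oral dosing. F is oral bioavailability. Vss is volume of distribution at steady state.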

Rattus norvegicus [6] = experiment: Volume of distribution at steady state in Sprague-Dawley rat at 5 mg/kg, po; assay type: ADME, organism-based; design: dose 5 mg/kg, route oral; details: in vivo; procedure, shortened: as §2
[7] = Cmax in Sprague-Dawley rat at 5 mg/kg, po; assay type: ADME, organism-based; design: dose 5 mg/kg, route oral; details: in vivo; procedure, shortened: as §2
[8] = Half life in Sprague-Dawley rat at 5 mg/kg, po; assay type: ADME, organism-based; design: dose 5 mg/kg, route oral; details: in vivo; procedure, shortened: as §2
Rattus norvegicus [9] = experiment: AUC in Sprague-Dawley rat at 5 mg/kg, po; assay type: ADME, organism-based, Plasma; design: dose 5 mg/kg, route oral; details: in vivo; procedure, shortened: as §2
[10] = Oral bioavailability in Sprague-Dawley rat at 5 mg/kg, po; assay type: ADME, organism-based; details: in vivo; procedure, shortened: as §2
Dipeptidyl peptidase 8 = Dipeptidyl peptidase 8 (Homo sapiens, UniProt Q6V1X1); experiment: Inhibition of human DPP8
Dipeptidyl peptidase 9 = Dipeptidyl peptidase 9 (Homo sapiens, UniProt Q86TI2); experiment: Inhibition of human DPP9
Sequence of Dipeptidyl peptidase 9 (Q86TI2 whole entry): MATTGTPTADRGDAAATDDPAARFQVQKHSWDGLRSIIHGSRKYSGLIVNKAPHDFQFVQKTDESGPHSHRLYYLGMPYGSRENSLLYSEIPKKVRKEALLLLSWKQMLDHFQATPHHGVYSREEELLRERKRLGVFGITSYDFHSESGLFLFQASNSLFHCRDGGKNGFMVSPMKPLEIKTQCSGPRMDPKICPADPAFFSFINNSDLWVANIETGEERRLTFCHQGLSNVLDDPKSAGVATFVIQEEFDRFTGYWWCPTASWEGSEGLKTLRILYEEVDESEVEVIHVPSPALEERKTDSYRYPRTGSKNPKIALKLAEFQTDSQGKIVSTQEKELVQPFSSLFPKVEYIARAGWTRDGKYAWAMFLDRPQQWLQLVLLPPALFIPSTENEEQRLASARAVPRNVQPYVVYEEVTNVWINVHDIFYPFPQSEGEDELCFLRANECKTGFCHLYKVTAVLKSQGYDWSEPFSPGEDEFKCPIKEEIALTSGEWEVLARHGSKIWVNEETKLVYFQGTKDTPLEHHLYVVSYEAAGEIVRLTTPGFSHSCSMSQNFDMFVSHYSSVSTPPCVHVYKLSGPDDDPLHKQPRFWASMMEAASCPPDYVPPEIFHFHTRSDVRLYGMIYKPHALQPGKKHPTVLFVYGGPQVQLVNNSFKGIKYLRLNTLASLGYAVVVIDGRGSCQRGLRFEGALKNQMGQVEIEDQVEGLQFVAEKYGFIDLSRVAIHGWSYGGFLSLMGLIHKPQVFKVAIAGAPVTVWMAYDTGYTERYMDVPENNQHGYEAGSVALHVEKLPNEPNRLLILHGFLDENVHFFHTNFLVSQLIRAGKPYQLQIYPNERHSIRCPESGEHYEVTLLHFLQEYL

Sequence of Cytochrome P450 2D6 (P10635 whole entry): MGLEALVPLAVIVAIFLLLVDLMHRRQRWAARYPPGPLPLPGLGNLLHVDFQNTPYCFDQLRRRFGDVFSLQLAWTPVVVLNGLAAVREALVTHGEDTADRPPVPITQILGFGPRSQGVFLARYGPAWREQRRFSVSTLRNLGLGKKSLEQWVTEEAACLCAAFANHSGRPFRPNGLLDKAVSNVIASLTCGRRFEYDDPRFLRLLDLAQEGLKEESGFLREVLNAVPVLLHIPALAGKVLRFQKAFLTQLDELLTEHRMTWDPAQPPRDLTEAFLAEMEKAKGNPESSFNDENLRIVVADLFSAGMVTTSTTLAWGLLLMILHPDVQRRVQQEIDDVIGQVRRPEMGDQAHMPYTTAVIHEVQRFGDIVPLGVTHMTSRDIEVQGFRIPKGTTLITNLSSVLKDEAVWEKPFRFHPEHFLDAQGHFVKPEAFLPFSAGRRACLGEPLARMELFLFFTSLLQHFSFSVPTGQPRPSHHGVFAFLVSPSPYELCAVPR
Sequence of Cytochrome P450 3A4 (P08684 whole entry): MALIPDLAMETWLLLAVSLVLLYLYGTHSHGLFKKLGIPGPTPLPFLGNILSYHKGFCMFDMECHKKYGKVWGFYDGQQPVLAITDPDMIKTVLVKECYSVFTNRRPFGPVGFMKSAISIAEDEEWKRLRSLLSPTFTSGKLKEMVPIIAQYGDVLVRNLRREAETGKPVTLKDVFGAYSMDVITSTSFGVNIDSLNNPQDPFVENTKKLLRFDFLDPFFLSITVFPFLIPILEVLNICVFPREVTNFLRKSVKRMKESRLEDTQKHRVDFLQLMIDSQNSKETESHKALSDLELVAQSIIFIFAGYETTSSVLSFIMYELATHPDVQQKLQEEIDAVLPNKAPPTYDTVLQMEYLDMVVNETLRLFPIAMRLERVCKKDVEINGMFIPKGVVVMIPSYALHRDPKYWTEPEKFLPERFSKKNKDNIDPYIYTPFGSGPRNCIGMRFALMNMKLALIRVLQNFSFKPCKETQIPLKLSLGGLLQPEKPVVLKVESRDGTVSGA
Sequence of Cytochrome P450 2C9 (P11712 whole entry): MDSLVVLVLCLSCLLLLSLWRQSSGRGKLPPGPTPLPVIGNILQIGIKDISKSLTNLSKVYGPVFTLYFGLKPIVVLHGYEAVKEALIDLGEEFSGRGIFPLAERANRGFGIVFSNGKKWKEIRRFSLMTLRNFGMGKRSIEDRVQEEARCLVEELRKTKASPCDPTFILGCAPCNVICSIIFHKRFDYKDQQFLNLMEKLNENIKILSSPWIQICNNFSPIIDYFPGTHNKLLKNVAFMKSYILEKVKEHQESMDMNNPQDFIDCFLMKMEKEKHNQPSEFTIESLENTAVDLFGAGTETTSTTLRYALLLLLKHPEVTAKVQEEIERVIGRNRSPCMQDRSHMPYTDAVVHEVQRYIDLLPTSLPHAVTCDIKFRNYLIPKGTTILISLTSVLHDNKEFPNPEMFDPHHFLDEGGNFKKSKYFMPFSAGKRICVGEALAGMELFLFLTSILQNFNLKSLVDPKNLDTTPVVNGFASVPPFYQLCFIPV
T1 sequence (P27487 whole entry): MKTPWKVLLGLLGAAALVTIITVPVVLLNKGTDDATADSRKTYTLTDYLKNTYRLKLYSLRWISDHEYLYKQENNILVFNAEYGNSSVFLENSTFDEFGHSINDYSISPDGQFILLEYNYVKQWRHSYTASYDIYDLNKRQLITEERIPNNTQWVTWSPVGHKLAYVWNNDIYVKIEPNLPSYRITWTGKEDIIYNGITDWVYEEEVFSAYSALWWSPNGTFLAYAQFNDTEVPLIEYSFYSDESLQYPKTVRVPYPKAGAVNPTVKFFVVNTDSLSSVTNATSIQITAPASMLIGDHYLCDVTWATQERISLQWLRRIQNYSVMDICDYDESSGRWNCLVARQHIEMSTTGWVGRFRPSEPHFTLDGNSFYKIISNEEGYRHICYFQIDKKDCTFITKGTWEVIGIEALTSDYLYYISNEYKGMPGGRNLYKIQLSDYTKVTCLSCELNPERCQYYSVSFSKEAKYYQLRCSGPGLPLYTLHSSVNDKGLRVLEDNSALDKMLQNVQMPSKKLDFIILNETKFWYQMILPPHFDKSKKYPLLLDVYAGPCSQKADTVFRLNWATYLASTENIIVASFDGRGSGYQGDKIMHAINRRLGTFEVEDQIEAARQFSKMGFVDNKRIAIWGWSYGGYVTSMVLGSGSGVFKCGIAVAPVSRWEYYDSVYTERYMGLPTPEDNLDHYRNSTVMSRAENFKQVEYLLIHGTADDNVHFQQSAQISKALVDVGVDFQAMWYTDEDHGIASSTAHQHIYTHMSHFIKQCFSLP
Sequence of Dipeptidyl peptidase 8 (Q6V1X1 whole entry): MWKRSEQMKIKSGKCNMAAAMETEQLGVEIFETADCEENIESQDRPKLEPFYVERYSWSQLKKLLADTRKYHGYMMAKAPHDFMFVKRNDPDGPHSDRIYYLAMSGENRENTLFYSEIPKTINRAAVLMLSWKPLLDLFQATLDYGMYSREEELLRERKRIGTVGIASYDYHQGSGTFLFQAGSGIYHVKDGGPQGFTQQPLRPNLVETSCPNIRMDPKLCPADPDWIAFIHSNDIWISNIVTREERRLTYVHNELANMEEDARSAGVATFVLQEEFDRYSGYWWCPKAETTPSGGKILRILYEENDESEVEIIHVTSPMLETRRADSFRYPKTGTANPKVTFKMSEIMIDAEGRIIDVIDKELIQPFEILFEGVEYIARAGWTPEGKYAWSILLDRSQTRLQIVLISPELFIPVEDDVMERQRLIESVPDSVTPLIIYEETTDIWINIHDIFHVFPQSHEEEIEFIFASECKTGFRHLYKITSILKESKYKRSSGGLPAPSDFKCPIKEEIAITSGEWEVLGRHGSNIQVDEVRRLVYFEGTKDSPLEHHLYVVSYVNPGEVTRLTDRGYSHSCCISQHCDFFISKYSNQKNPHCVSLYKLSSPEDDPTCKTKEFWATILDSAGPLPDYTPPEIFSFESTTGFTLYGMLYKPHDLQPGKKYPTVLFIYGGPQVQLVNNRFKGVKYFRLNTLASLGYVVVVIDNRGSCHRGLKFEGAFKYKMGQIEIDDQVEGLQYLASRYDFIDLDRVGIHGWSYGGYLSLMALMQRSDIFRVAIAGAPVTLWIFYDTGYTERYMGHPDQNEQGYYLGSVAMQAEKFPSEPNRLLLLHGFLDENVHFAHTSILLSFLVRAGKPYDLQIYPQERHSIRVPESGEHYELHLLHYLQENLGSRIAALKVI

SMILES	half-life [1]	half-life [2]	further results
NC1CN(c2ccccn2)CC1c1ccc(Cl)cc1Cl (racemic)	> 3 h	> 3 h	
Cc1cccc(COC(=O)N2CC(N)C(c3ccc(Cl)cc3Cl)C2)n1 (racemic)	> 3 h	> 3 h	
NC1CN(c2ncccn2)CC1c1ccc(Cl)cc1Cl (racemic)	> 3 h	> 3 h	
CCNC(=O)N1CC(N)C(c2ccc(Cl)cc2Cl)C1 (racemic)	> 3 h	> 3 h	
CC(=O)N1CC(N)C(c2ccc(Cl)cc2Cl)C1 (racemic)	> 3 h	> 3 h	
NC1CN(c2cc(-c3ccsc3)ncn2)CC1c1cc(F)c(F)cc1F (racemic)	> 3 h	> 3 h	IC50 (Cytochrome P450 2D6): 0.098 µM; IC50 (Cytochrome P450 2C9): > 10 µM; IC50 (Cytochrome P450 3A4): > 10 µM
CS(=O)(=O)c1cc(F)cc(-c2cc(N3CC(N)C(c4cc(F)c(F)cc4F)C3)ncn2)c1 (stereo not drawn)	> 3 h	> 3 h	
NC1CN(c2cc(-c3ccsc3)ncn2)CC1c1ccc(Cl)cc1Cl (racemic)	> 3 h	> 3 h	
NC1CN(C(=O)NCc2cccc(F)c2)CC1c1ccc(Cl)cc1Cl (racemic)	> 3 h	> 3 h	
NC1CN(c2cc(-c3cccc(S(=O)(=O)N4CCOCC4)c3)ncn2)CC1c1cc(F)c(F)cc1F (stereo not drawn)	> 3 h	> 3 h	Ki (Dipeptidyl peptidase 4 [3]): 0.0032 µM; Ki (Dipeptidyl peptidase 4 [4]): 0.0017 µM; Ki (Prolyl endopeptidase FAP): > 30 µM; Ki (Prolyl endopeptidase): > 30 µM; IC50 (Cytochrome P450 2D6): > 10 µM; IC50 (Cytochrome P450 2C9): > 10 µM; IC50 (Cytochrome P450 3A4): > 10 µM; CL/F [5]: 34.8 mL/min/kg; Vdss (Rattus norvegicus [6]): 1.84 L/kg; Cmax [7]: 347 ng/mL; half-life [8]: 1.1 h; AUC (Rattus norvegicus [9]): 515 ng·h/mL; bioavailability [10]: 21%
NC1CN(c2nccc(-c3ccccc3)n2)CC1c1ccc(Cl)cc1Cl (racemic)	> 3 h	> 3 h	
NC1CN(c2nccc(-c3ccsc3)n2)CC1c1ccc(Cl)cc1Cl (racemic)	> 3 h	> 3 h	
NC1CN(c2cc(-c3cccc(C(=O)O)c3)ncn2)CC1c1cc(F)c(F)cc1F (stereo not drawn)	> 3 h	> 3 h	Ki (Dipeptidyl peptidase 8): > 3 µM; Ki (Dipeptidyl peptidase 9): > 3 µM; Ki (Prolyl endopeptidase FAP): > 30 µM; Ki (Prolyl endopeptidase): > 30 µM; IC50 (Cytochrome P450 2D6): > 10 µM; IC50 (Cytochrome P450 3A4): > 10 µM; CL/F [5]: 18.3 mL/min/kg; Vdss (Rattus norvegicus [6]): 1.78 L/kg; Cmax [7]: 176 ng/mL; half-life [8]: 6.8 h; AUC (Rattus norvegicus [9]): 652 ng·h/mL; bioavailability [10]: 18%
CCOC(=O)N1CC(N)C(c2ccc(Cl)cc2Cl)C1 (racemic)	> 3 h	> 3 h	
NC1CN(c2cc(-c3ccsc3)ncn2)CC1c1ccc(F)cc1Cl (racemic)	> 3 h	> 3 h	
